Assay results from ChEMBL document CHEMBL4354871, “Discovery of Selective Small Molecule Degraders of BRAF-V600E” (J Med Chem, 2020).
pIC50, pKd: −log10 of the molar value. Calls of active or inactive are those of the source. The rule behind the calls is not given here.

Columns and labels:
[1] = system: HaCaT; assay: Cytotoxicity in human HaCaT cells assessed as reduction in cell viability at 10 nM to 10 uM by Cell-titer-Lumi assay; type: cell-based
Summary of the method: (§1)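 Cells grown in DMEM with 10% FBS at 37 °C, 5% CO2. Seeded at 2000 cells/well, then treated across a 12-point serial dilution. Viability read after three days by CellTiter-Lumi luminescence. IC50 obtained by nonlinear least-squares regression of dose-response curves. Lines STR-authenticated and mycoplasma-free.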

[2] = system: WI-38; assay: Cytotoxicity in human WI38 cells assessed as reduction in cell viability at 10 nM to 10 uM by Cell-titer-Lumi assay; type: cell-based; conditions: wi-38, 10 nM to 10 uM; summary of the method: as §1
[3] = system: Protein cereblon/Serine/threonine-protein kinase B-raf (Homo sapiens), P15056+Q96SW2 [V600E]; assay: Protac activity at CRBN/BRAF V600E mutant in human A375 cells assessed as induction of BRAF V600E mutant degradation at 1 to 1000 nM incubated for 16 hrs by immunoblotting; type: cell-based
Summary of the method: (§2)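 A375 cells (BRAF-V600E, DMEM with 10% FBS, 37 °C, 5% CO2) were exposed to DMSO or a serial dilution of degrader for 16 h. Cells were lysed in cold RIPA with protease and phosphatase inhibitors, protein was measured by BCA, and samples were run on SDS-PAGE. Blots were probed for BRAF, p-ERK1/2 and α-tubulin, detected by ECL, and bands were quantitated.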

[4] = system: IMR-90; assay: Cytotoxicity in human IMR90 cells assessed as reduction in cell viability at 10 nM to 10 uM by Cell-titer-Lumi assay; type: cell-based; conditions: imr-90, 10 nM to 10 uM; summary of the method: as §1
[5] = molecular target: Serine/threonine-protein kinase B-raf (Homo sapiens, UniProt P15056, V600E); assay: Binding affinity to DNA-tagged BRAF (unknown origin) V600E mutant by KINOMEscan assay
[6] = system: HT-29; assay: Cytotoxicity in human HT-29 cells assessed as reduction in cell viability by Cell-titer-Lumi assay; type: functional, cell-based; summary of the method: as §1
[7] = system: A-375; assay: Cytotoxicity in human A375 cells assessed as reduction in cell viability by Cell-titer-Lumi assay; type: functional, cell-based; summary of the method: as §1
[8] = molecular target: T1, Serine/threonine-protein kinase B-raf (Homo sapiens, UniProt P15056); assay: Binding affinity to DNA-tagged BRAF (unknown origin) by KINOMEscan assay
[9] = system: Protein cereblon/Serine/threonine-protein kinase B-raf (Homo sapiens), P15056+Q96SW2 [V600E]; assay: Protac activity at CRBN/BRAF V600E mutant in human A375 cells assessed as induction of BRAF V600E mutant degradation at 500 nM incubated for 6 hrs after 1 hr pre-treatment with 1 uM NEDD8-activating enzyme inhibitor […] by immunoblotting
[10] = system: Protein cereblon/Serine/threonine-protein kinase B-raf (Homo sapiens), P15056+Q96SW2 [V600E]; assay: Protac activity at CRBN/BRAF V600E mutant in human A375 cells assessed as induction of BRAF V600E mutant degradation at 500 nM incubated for 6 hrs after 1 hr pre-treatment with 200 nM proteasome inhibitor bortezomib by immunoblotting
[11] = molecular target: T2, Protein cereblon/Serine/threonine-protein kinase B-raf (Homo sapiens) (UniProt P15056+Q96SW2); assay: Protac activity at CRBN/BRAF kinase domain (unknown origin) expressed in human A375 cells assessed as induction of BRAF degradation at 1 to 1000 nM incubated for 16 hrs by immunoblotting; type: cell-based
Summary of the method: (§3)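 A375 lines stably expressing the BRAF-V600E or wild-type BRAF kinase domain were made by lentiviral transduction and kept in 1 µg/mL puromycin. They were treated with DMSO or a 3-fold serial dilution of compound for 16 h. Kinase-domain levels were read by immunoblotting of RIPA lysates with ECL and band quantitation.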

[12] = system: Protein cereblon/Serine/threonine-protein kinase B-raf (Homo sapiens), P15056+Q96SW2 [V600E]; assay: Protac activity at CRBN/BRAF V600E mutant in human A375 cells assessed as reduction in BRAF V600E mutant-mediated ERK phosphorylation at 1 to 1000 nM incubated for 16 hrs by immunoblotting; type: cell-based; summary of the method: as §2
[13] = system: Protein cereblon/Serine/threonine-protein kinase B-raf (Homo sapiens), P15056+Q96SW2 [V600E]; assay: Protac activity at CRBN/BRAF V600E mutant in human A375 cells assessed as induction of BRAF V600E mutant degradation at 500 nM incubated for 6 hrs after 1 hr pre-treatment with 10 uM pomalidomide by immunoblotting
[14] = molecular target: T2, Protein cereblon/Serine/threonine-protein kinase B-raf (Homo sapiens); assay: Protac activity at CRBN/BRAF in human A549 cells assessed as induction of BRAF degradation at 15 to 1000 nM incubated for 16 hrs by immunoblotting; type: cell-based
Summary of the method: (§4)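 A549 cells carrying wild-type BRAF (DMEM, 10% FBS) were treated with DMSO or a 3-fold serial dilution of compound for 16 h. BRAF was read by immunoblotting: RIPA lysis, BCA protein assay, SDS-PAGE, anti-BRAF antibody with α-tubulin as loading control, ECL detection and densitometric quantitation.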

[15] = system: Protein cereblon/Serine/threonine-protein kinase B-raf (Homo sapiens), P15056+Q96SW2 [V600E]; assay: Protac activity at CRBN/BRAF V600E mutant in human A375 cells assessed as reduction in BRAF V600E mutant-mediated ERK phosphorylation at 1 to 1000 nM incubated for 2 hrs by immunoblotting; type: cell-based
[16] = system: A-375; assay: Inhibition of colony formation in human A375 cells at 40 to 1000 nM incubated for 7 days by crystal violet staining based assay; type: functional, cell-based
Summary of the method: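 A375 plated at 200 cells/well, dosed the following day with DMSO or compound. After seven days, cells fixed and stained with 0.5% crystal violet, and colonies counted. Data as mean ± SD; Student's t-test against corresponding control groups.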

[17] = system: Protein cereblon/Serine/threonine-protein kinase B-raf (Homo sapiens), P15056+Q96SW2 [V600E]; assay: Protac activity at CRBN/BRAF V600E mutant kinase domain (unknown origin) expressed in human A375 cells assessed as induction of BRAF V600E mutant degradation at 1 to 1000 nM incubated for 16 hrs by immunoblotting; type: cell-based; summary of the method: as §3
[18] = system: Protein cereblon/Serine/threonine-protein kinase B-raf (Homo sapiens), P15056+Q96SW2 [V600E]; assay: Protac activity at CRBN/BRAF V600E mutant in human A375 cells assessed as induction of BRAF V600E mutant degradation at 500 nM incubated for 6 hrs after 1 hr pre-treatment with 20 uM proteasome inhibitor MG132 by immunoblotting
[19] = molecular target: T1, Serine/threonine-protein kinase B-raf; assay: Potency index, ratio of Kd for vemurafenib to Kd of test compound for binding affinity to DNA-tagged BRAF (unknown origin) by KINOMEscan assay
[20] = system: Serine/threonine-protein kinase B-raf (Homo sapiens), P15056 [V600E]; assay: Potency index, ratio of Kd for vemurafenib to Kd of test compound for binding affinity to DNA-tagged BRAF (unknown origin) V600E mutant by KINOMEscan assay
[21] = molecular target: T2, Protein cereblon/Serine/threonine-protein kinase B-raf (Homo sapiens); assay: Protac activity at CRBN/BRAF in human A549 cells assessed as induction of BRAF degradation at 1 to 1000 nM incubated for 16 hrs by immunoblotting; type: cell-based; summary of the method: as §4

Sequence of Serine/threonine-protein kinase B-raf (Homo sapiens, UniProt P15056, V600E) (P15056 2-766 V600E limits assumed): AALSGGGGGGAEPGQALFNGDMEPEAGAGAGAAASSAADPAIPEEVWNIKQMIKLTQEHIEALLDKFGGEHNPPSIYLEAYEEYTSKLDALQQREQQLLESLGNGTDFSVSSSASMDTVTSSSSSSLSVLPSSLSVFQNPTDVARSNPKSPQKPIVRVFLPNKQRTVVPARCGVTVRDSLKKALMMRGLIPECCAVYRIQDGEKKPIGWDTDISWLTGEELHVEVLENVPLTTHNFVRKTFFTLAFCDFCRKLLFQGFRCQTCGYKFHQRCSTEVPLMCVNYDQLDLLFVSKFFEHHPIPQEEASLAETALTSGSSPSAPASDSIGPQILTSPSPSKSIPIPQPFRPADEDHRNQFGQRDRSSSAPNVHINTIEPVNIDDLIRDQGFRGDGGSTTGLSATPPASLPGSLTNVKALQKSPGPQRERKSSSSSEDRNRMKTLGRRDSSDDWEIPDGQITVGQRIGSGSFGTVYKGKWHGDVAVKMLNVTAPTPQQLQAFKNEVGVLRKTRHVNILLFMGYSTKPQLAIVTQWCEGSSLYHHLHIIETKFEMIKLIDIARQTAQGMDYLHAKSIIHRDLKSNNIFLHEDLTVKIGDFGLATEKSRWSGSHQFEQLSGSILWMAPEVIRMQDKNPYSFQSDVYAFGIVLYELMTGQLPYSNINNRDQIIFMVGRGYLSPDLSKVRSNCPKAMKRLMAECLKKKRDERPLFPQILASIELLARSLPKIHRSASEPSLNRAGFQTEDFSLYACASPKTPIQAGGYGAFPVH
T2 sequence (P15056 whole entry, looked up, the tested form may be a part): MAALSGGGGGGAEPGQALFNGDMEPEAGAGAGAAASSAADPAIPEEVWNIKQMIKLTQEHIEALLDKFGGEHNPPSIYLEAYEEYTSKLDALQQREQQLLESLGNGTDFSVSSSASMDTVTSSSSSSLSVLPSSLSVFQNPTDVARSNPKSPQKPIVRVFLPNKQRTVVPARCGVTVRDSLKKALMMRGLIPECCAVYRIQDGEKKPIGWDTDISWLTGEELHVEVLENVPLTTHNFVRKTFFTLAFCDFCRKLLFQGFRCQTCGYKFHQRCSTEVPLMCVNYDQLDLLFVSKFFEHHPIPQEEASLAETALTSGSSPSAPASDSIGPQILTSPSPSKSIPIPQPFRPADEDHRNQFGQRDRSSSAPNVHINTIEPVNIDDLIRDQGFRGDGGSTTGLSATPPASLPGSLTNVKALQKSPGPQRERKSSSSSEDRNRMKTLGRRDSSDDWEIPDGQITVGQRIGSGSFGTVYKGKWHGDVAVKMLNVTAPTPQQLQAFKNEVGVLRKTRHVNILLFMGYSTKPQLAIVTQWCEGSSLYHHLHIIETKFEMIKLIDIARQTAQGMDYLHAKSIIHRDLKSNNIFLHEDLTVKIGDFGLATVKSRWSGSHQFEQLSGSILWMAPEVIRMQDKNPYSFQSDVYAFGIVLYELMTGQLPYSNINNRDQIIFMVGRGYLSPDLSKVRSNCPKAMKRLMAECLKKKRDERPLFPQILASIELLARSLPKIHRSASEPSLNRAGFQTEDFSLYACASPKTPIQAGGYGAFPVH
T2 sequence (Q96SW2 whole entry, looked up, the tested form may be a part): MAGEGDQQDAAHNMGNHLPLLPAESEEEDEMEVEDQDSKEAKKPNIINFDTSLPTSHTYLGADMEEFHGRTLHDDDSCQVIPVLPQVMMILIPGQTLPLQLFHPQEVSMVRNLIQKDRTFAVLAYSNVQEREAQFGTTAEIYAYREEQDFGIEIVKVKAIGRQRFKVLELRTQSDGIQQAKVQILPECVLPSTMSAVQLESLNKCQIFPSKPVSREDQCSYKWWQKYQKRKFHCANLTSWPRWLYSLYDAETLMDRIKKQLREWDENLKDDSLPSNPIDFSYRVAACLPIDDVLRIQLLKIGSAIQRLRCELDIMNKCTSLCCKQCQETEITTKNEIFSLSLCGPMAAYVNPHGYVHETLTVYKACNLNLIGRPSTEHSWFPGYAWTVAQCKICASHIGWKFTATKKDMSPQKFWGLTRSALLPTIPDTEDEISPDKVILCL
T1 sequence (P15056 whole entry): as the sequence (P15056 whole entry, looked up, the tested form may be a part) above
Sequence of Serine/threonine-protein kinase B-raf (Homo sapiens), P15056 [V600E] (P15056 whole entry V600E): as the sequence (P15056 whole entry, looked up, the tested form may be a part) above, with V600E counted along it

Row | SMILES | Activity [1] | Activity [2] | Activity [3] | Activity [4] | pKd [5] | pIC50 [6] | pIC50 [7] | pKd [8] | Activity [9] | Activity [10] | Activity [11] | Activity [12] | Activity [13] | inhibition [16] | Activity [17] | Activity [18] | further results
1 | CCCS(=O)(=O)Nc1ccc(F)c(-n2cc(-c3cncnc3)c3nc(N(C)C4CCN(C(=O)CCOCCOCCOCCNc5cccc6c5C(=O)N(C5CCC(=O)N(C)C5=O)C6=O)CC4)ccc32)c1F (centres undefined) | Non-Toxic | Non-Toxic | inactive | Non-Toxic | 8.57 | 6.46 | 6.72 | 8.59 |  |  |  |  |  |  |  |  | 
2 | CCCS(=O)(=O)Nc1ccc(F)c(-n2cc(-c3cncnc3)c3nc(N(C)C4CCN(CC)CC4)ccc32)c1F [XP-102] |  |  |  |  | 9.48 | 8.77 | 8.20 | 9.43 |  |  |  |  |  |  |  |  | 
3 | CCCS(=O)(=O)Nc1ccc(F)c(-n2cc(-c3cncnc3)c3nc(N(C)C4CCN(C(=O)CCOCCOCCOCCNc5cccc6c5C(=O)N(C5CCC(=O)NC5=O)C6=O)CC4)ccc32)c1F (centres undefined) | Non-Toxic | Non-Toxic | Dose-dependent effect | Non-Toxic | 8.70 | 7.29 | 7.33 | 8.62 | inactive | inactive | inactive | Dose-dependent effect | inactive | Active | Active | inactive | Activity [14]: inactive; Activity [15]: Active
4 | CCCS(=O)(=O)Nc1ccc(F)c(C(=O)c2c[nH]c3ncc(-c4ccc(Cl)cc4)cc23)c1F [VEMURAFENIB] |  |  |  |  |  | 6.79 | 6.94 |  |  |  |  |  |  |  |  |  | 
5 | CCCS(=O)(=O)Nc1ccc(F)c(C(=O)c2c[nH]c3ncc(-c4ccc(CNC(=O)CCCCNc5ccc6c(c5)C(=O)N(C5CCC(=O)NC5=O)C6=O)cc4)cc23)c1F (centres undefined) | Non-Toxic | Non-Toxic | Dose-dependent effect | Non-Toxic | 7.84 | 6.91 | 6.30 | 8.02 | inactive | inactive | inactive | Dose-dependent effect | inactive | Active | Active | inactive | Ratio [19]: 4 to 5; Ratio [20]: 4 to 5; Activity [21]: inactive
6 | CCCS(=O)(=O)Nc1ccc(F)c(C(=O)c2c[nH]c3ncc(-c4ccc(CNC(=O)CCCCNc5ccc6c(c5)C(=O)N(C5CCC(=O)N(C)C5=O)C6=O)cc4)cc23)c1F (centres undefined) | Non-Toxic | Non-Toxic | inactive | Non-Toxic | 8.14 | 6.34 | 6.31 | 8.29 |  |  |  |  |  |  |  |  | 
